Reference: ChEMBL document CHEMBL3352644, “Selenadiazole derivatives as potent thioredoxin reductase inhibitors that enhance the radiosensitivity of cancer cells” (Eur J Med Chem, 2014)
Activity calls are given as the source filed them. No cut-off for these calls is given here.

Legend:
[1] = target: c-Jun N-terminal kinase, JNK (Homo sapiens) (UniProt P45983+P53779+P45984); assay: Induction of JNK phosphorylation in human A375 cells at 4 ug/mL incubated for 6 hrs followed by irradiation with 8 Gy X-ray at 37 degC for 12 hrs by Western blotting method; format: cell-based; conditions: A-375
In short: (§1)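 A375 cells pretreated 6 h with compound at 4 µg/ml, given 0 or 8 Gy X-ray, then incubated 12 h more. Lysed in RIPA buffer, pH 7.4, with protease and phosphatase inhibitors; 50 µg protein run on SDS-PAGE and blotted to nitrocellulose. Blocked in 5% milk; primary antibodies 1:1000, 10 h at 4 °C; HRP secondary 1:2000.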

[2] = target: MAP kinase p38 (Homo sapiens) (UniProt O15264+Q15759+Q16539+P53778); assay: Induction of p38 phosphorylation in human A375 cells at 4 ug/mL incubated for 18 hrs by Western blotting method; format: cell-based; conditions: A-375
In short: (§2)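 A375 cells given […] for 6 h, then 0 or 8 Gy X-ray at 1.5 Gy/min and 12 h further culture. Lysis in ice-cold RIPA, pH 7.4, with protease and phosphatase inhibitors; protein by BCA. […] protein per lane on SDS-PAGE, transferred to nitrocellulose. Blocked in 5% milk/TBST. Primary 1:1000, 10 h, 4 °C; HRP secondary 1:2000, 1.5 h.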

[3] = test system: A-375; assay: Induction of apoptosis in human A375 cells assessed as caspase 3 activation at 2 ug/mL incubated for 18 hrs by Western blotting method; format: functional, cell-based
In short: (§3)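 A375 cells treated with 2 µg/ml alone or with 8 Gy X-ray (6 h pretreatment, then 12 h; 18 h total). RIPA lysates (50 µg protein) run on SDS-PAGE and immunoblotted for caspases and PARP cleavage. Reprobed for β-actin as loading control.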

[4] = test system: A-375; assay: Induction of cell cycle arrest in human A375 cells assessed as accumulation at G2/M phase at 4 ug/mL incubated for 18 hrs by propidium iodide staining based flow cytometry (reference value: 13.9%); format: functional
In short: (§4)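 A375 cells treated at 10 or 4 µg/ml for 6 h, given 0 or 8 Gy X-ray, then 12 h more. Trypsinized, washed in PBS, fixed overnight in ice-cold 75% ethanol at −20 °C. Stained with propidium iodide, 30 min at 37 °C in the dark; DNA content and sub-G1 population read by flow cytometry.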

[5] = target: Thioredoxin reductase (Homo sapiens) (UniProt Q16881+Q9NNW7+Q86VQ6); assay: Inhibition of TrxR antioxidant enzyme activity in human A375 cells at 2 ug/mL after 18 hrs by insulin reduction assay; format: cell-based; conditions: A-375
[6] = test system: A-375; assay: Induction of apoptosis in human A375 cells assessed as PARP cleavage at 2 ug/mL incubated for 6 hrs followed by irradiation with 8 Gy X-ray at 37 degC for 12 hrs by Western blotting method; format: functional, cell-based; in short: as §3
[7] = test system: A-375; assay: Induction of cell cycle arrest in human A375 cells assessed as accumulation at S phase at 4 ug/mL incubated for 6 hrs followed by irradiation with 8 Gy X-ray at 37 degC for 12 hrs by propidium iodide staining based flow cytometry (reference value: 7.9%); format: functional; in short: as §4
[8] = test system: A-375; assay: Increase in Bax expression in human A375 cells at 4 ug/mL incubated for 18 hrs by Western blotting method; format: functional, cell-based; in short: as §1
[9] = test system: A-375; assay: Induction of apoptosis in human A375 cells assessed as caspase 3 activation at 2 ug/mL incubated for 18 hrs by fluorometric assay; format: functional, cell-based
In short: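 Cells seeded at 1 × 10⁶ per 10 cm dish and treated with 2 µg/ml alone or with 8 Gy X-ray for 18 h total. RIPA lysates clarified by spinning at 12,000 rpm for 5 min; 80 µg protein given Ac-DEVD-AMC (caspase-3), Ac-IETD-AMC (caspase-8) or Ac-LEHD-AMC (caspase-9). Incubated 2 h at 37 °C in the dark; fluorescence at 380/440 nm.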

[10] = test system: A-375; assay: Reduction in Bcl-2 expression in human A375 cells at 4 ug/mL incubated for 6 hrs followed by irradiation with 8 Gy X-ray at 37 degC for 12 hrs by Western blotting method; format: functional, cell-based; in short: as §2

Activity [1]: Active | Activity [2]: Active | inhibition [5]: Active
SMILES: COc1cc(-c2nc3cc(-c4ccc5n[se]nc5c4)ccc3[nH]2)cc(OC)c1OC
Activity [3]: Active | Activity [4]: 44.4% | Activity [6]: Active | Activity [7]: 30.6% | Activity [8]: Active | Activity [9]: Active | Activity [10]: Active
